Runt-SMMHC FRET: inhibitors of human RUNX1 Runt domain binding to CBFb-SMMHC. Cerulean-Runt/Venus-CBFb-SMMHC FRET ratio 530/480, 1 h. 0.74% of 220,000 active. Q01196+Q13951. AID 1434. inhibition, % at 20 µM;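 active = mean inhibition across duplicate retests at 20 µM reaching about 50%, limit read from the data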;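 also: 0% = DMSO wells and 100% = wells with excess untagged CBFb-SMMHC; inhibitors lower the FRET ratio by blocking Runt binding to CBFb-SMMHC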
Target sequence (Q01196 whole entry, looked up, the tested form may be a part): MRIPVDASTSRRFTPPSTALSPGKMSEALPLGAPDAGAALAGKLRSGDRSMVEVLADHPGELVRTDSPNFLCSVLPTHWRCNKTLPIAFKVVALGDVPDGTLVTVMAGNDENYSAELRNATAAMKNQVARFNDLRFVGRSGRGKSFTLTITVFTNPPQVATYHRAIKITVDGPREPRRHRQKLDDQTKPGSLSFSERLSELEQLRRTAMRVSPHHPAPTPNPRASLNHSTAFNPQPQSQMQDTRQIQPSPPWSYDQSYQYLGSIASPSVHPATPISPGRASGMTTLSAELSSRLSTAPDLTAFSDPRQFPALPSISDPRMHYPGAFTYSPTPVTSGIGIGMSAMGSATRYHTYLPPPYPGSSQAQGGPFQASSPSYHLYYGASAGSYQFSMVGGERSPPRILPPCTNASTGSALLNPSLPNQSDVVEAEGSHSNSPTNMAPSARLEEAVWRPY
Target sequence (Q13951 whole entry, looked up, the tested form may be a part): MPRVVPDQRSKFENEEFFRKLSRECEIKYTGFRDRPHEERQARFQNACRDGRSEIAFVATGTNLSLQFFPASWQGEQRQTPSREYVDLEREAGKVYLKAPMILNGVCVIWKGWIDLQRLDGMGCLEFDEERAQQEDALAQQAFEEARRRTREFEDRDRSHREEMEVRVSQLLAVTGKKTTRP
Runt-CBFb FRET: blocks binding of human RUNX1 Runt domain to CBFb; 0.46% of 220,000 active; inhibition, % at 20 µM; Q01196+Q13951; Cerulean-Runt/Venus-CBFb FRET ratio 530/480, 1 h;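 active = inhibition over about 50% at 20 µM in the single-dose screen, limit read from the data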;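 also: 0% = DMSO wells and 100% = excess unlabeled CBFb competitor control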
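System: Cerulean-labeled Runt domain protein | Quantity: 100 nM of each labeled protein | Schedule: 1 h compound exposure, room temperature | Detection: Fluorescence energy transfer, 422 nm excitation, 530/480 nm emission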
Vif imaging: inhibitors of HIV Vif; 0.35% of 340,000 active; HEK293T cells, Vif self-association by quenched fluorescence, imaging, 24 h; inhibition, % at 7.49 µM; in the data active = inhibition above about 50%, passing the limit was not always enough; inconclusive = no clear call, values can overlap the other calls; inactive = below about 31%
Rce1 inhib: yeast Ras-converting enzyme inhibition | Q03530 | yeast membranes, quenched prenylated peptide cleavage fluorescence | calls only | 0.27% of 290,000 active | AID 2563;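 active = fall in fluorescence gain of 50% or more versus controls, with final raw signal at or below 3038400; inconclusive = same 50% fall but final raw signal above 3038400; inactive = fall in fluorescence gain under 50%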;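 also: plate controls were neutral control wells for no effect and wells lacking membranes for full effect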
RanGTP-Imp inh: disruptors of Ran-importin-beta complex formation – biochemical, FRET, CFP-Ran, YFP-importin-beta, homogeneous, primary screen | inhibition, % (no concentration beside the values) | 1.1% of 300,000 active | cell-free CFP-Ran/YFP-importin-beta FRET ratio;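 active = more than half of the replicate wells show a fall in the fluorescence ratio signal beyond about 16%, limit read from the data, passing the limit was not always enough; inconclusive = exactly half of the replicate wells pass the set limit; inactive = fewer than half of replicates pass the limit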;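 also: 0% = DMSO wells and 100% = Ran loaded with GDP instead of GTP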
Active calls of the source: *. In the library only some 1.7% were active in any assay of this set; here they are far more common.

`CCOC(=O)c1c(NC(=O)OC)sc2c1CCC2` gave Runt-SMMHC FRET 0, Runt-CBFb FRET -3, Vif imaging 2, Rce1 inhib inactive and RanGTP-Imp inh -1.
CCn1nc(NC(=O)c2cccs2)c2cc3ccccc3nc21 was read as Runt-SMMHC FRET 24, Runt-CBFb FRET 14, Vif imaging 2, Rce1 inhib inactive and RanGTP-Imp inh 39*.
`COc1ccc(/C=C(\C#N)c2nc3ccccc3[nH]2)cc1O` gave Vif imaging 4, Rce1 inhib inactive and RanGTP-Imp inh 7.
For C/C(=N/NC(=O)c1ccccc1)c1ccc(NC(=O)C(F)(F)F)cc1 the results were Runt-SMMHC FRET -1, Runt-CBFb FRET 0, Vif imaging -34, Rce1 inhib inactive and RanGTP-Imp inh 31*.
For O=c1[nH]c2c(=O)[nH]cnc2nc1-c1ccccc1 the results were Vif imaging -3, Rce1 inhib inactive and RanGTP-Imp inh 47*.
Screening Nc1ncnc2c1ncn2C1OC(COP(=O)(O)O)C(O)C1O (stereo unspecified) returned Vif imaging 66*, Rce1 inhib inactive and RanGTP-Imp inh -11.
For CCSc1nc2ccc(C)cc2cc1C#N the results were Runt-SMMHC FRET 1, Runt-CBFb FRET 0, Vif imaging -3, Rce1 inhib inactive and RanGTP-Imp inh 3.
`Cc1onc(-c2c(F)cccc2Cl)c1C(=O)OCC(=O)c1c[nH]c2ccccc12` gave Runt-SMMHC FRET -3, Runt-CBFb FRET -1, Vif imaging 0, Rce1 inhib inactive and RanGTP-Imp inh -2.
`COC(=O)C1=CN(C2CC2)C=C(C(=O)OC)C1c1ccccc1OC` gave Runt-SMMHC FRET 38, Runt-CBFb FRET 105*, Vif imaging -1, Rce1 inhib inactive and RanGTP-Imp inh 32*.
`N#CC1=C(N)SC(N)=C(C#N)C1c1ccoc1` gave Runt-SMMHC FRET -28, Runt-CBFb FRET 13, Rce1 inhib inactive and RanGTP-Imp inh 40*.
`CCOc1ccc(N(CC(N)=O)S(=O)(=O)c2ccc(F)cc2)cc1` gave Runt-SMMHC FRET -3, Runt-CBFb FRET 0, Vif imaging 2, Rce1 inhib inactive and RanGTP-Imp inh 0.
`CN(C1CCCCC1)S(=O)(=O)c1ccc2c(c1)CCC(=O)N2` gave Vif imaging -4.
CCOC(=O)NCc1ccc2c(c1)cc(C)n2C was read as Runt-SMMHC FRET -20, Runt-CBFb FRET -12, Vif imaging 3, Rce1 inhib inactive and RanGTP-Imp inh 85*.
Cc1cccn2c(=O)c3cc(C(=O)NCc4ccc(F)cc4)c(=N)n(CCCN4CCOCC4)c3nc12 was read as Vif imaging -4.
`CCOC(=O)/C=C1/N(C)c2ccccc2C1(C)C` gave Runt-SMMHC FRET 1, Runt-CBFb FRET 0, Vif imaging -5, Rce1 inhib inactive and RanGTP-Imp inh 3.
`O=C(COc1cc(Cl)ccc1Cl)N1CCNC1=O` gave Vif imaging -8.
For Cc1cc2c(c(=O)n1Cc1cccnc1)C(c1cccs1)C(C#N)=C(N)O2 (stereo unspecified) the results were Runt-SMMHC FRET 0, Runt-CBFb FRET 3, Vif imaging 9, Rce1 inhib inactive and RanGTP-Imp inh 5.
`COC(=O)C1=C(C)NC2=C(C(=O)CC(C)(C)C2)C1c1ccccn1` (stereo unspecified) gave Runt-SMMHC FRET 123*, Runt-CBFb FRET 70*, Rce1 inhib inactive and RanGTP-Imp inh 8.
For N#C/C(=C\c1ccc(F)cc1)c1nc(-c2ccco2)cs1 the results were Runt-SMMHC FRET -35, Runt-CBFb FRET -11, Vif imaging 59*, Rce1 inhib inactive and RanGTP-Imp inh inconclusive.
COc1ccc(CCNC(=O)c2cc(-c3ccccn3)nc3c(Cl)cccc23)cc1OC was read as Runt-SMMHC FRET 0, Runt-CBFb FRET -1, Vif imaging -7, Rce1 inhib inactive and RanGTP-Imp inh 24*.
`O=C(COC(=O)C1CC2CCCC(C1)C2=O)Nc1cccc(F)c1` (stereo unspecified) gave Vif imaging 5.
Screening CN1C(=O)Cc2cc(S(=O)(=O)N3CCOCC3)ccc21 returned Runt-SMMHC FRET 3, Runt-CBFb FRET 0, Vif imaging 15, Rce1 inhib inactive and RanGTP-Imp inh 39*.
`Cn1c2ccccc2c(=O)c2cc(C#CC3(O)CCCCC3)ccc21` gave Vif imaging 24, Rce1 inhib inactive and RanGTP-Imp inh 169*.
`Cc1onc(-c2c(F)cccc2Cl)c1C(=O)N1CCOC12CCCCC2` gave Runt-SMMHC FRET -1, Runt-CBFb FRET -4, Vif imaging 1, Rce1 inhib inactive and RanGTP-Imp inh -2.
`CCN(CC)c1ccc(CC(=O)NC(C)Cc2ccccc2)cc1` (stereo unspecified) gave Runt-SMMHC FRET 6, Runt-CBFb FRET 1, Vif imaging 101*, Rce1 inhib inactive and RanGTP-Imp inh -2.
For CCOc1ccc(NC(=O)N[C@@H](Cc2ccccc2)C(=O)O)cc1 the results were Runt-SMMHC FRET -2, Runt-CBFb FRET 0, Vif imaging 0, Rce1 inhib inactive and RanGTP-Imp inh 1.
Cc1cc(C)n2nc(CC(=O)NNC(=O)c3ccc(N(C)C)cc3)nc2n1 was read as Vif imaging 9, Rce1 inhib active and RanGTP-Imp inh 5.
COc1ccccc1C(=O)Nc1ccnn1C1CCN(C)CC1 was read as Vif imaging 5, Rce1 inhib inactive and RanGTP-Imp inh 5.
Screening Cc1ccccc1OCCn1cc(/C=C(\C#N)C(=O)NCc2ccco2)c2ccccc21 returned Runt-SMMHC FRET 63*, Runt-CBFb FRET -9, Vif imaging 15, Rce1 inhib inactive and RanGTP-Imp inh 10.
`COc1ccc2cc(C(N)=O)c(=Nc3ccccc3)oc2c1` gave Runt-SMMHC FRET 2, Vif imaging -18, Rce1 inhib inactive and RanGTP-Imp inh 2.
For CN(Cc1nc2ccccc2n1C)S(=O)(=O)c1ccc(Cl)cc1 the results were Runt-SMMHC FRET -2, Runt-CBFb FRET 1, Vif imaging 50*, Rce1 inhib inactive and RanGTP-Imp inh -2.
`COC(=O)C1CCCN1S(=O)(=O)c1ccc2ccccc2c1` (stereo unspecified) gave Runt-SMMHC FRET -5, Runt-CBFb FRET -2, Vif imaging 3, Rce1 inhib active and RanGTP-Imp inh 1.
Screening CC(C)(C)OC(=O)N1CCC(c2c(C(=O)NCC3CCN(C4CCCC4)C3)cnn2-c2ccc(F)cc2)CC1 (stereo unspecified) returned Vif imaging 60*, Rce1 inhib inactive and RanGTP-Imp inh 6.
For CN(C(=O)COC(=O)CSc1ccc([N+](=O)[O-])cc1)C1CCS(=O)(=O)C1 (stereo unspecified) the results were Vif imaging 9, Rce1 inhib inactive and RanGTP-Imp inh 0.
